Test [1] concerns Mus musculus. The test can be described thus: Time to peak effect in mice was evaluated by Maximal electroshock seizure (MES) test in hours by oral administration. In kind it is functional. An outline of the steps:
(§1)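 Oral dosing in 30% PEG 400: phase IV in mice (0.01 mL/g), phase VI in Sprague-Dawley rats (0.004 mL/g). ED50/TD50 found as in phase II, at the stated time of peak effect. MES current 50 mA in mice, 150 mA in rats. PTZ sc 85 mg/kg in mice, 70 mg/kg in rats. Toxicity by rotorod in mice; positional sense, gait and stance in rats. PI = TD50/ED50.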
For orientation: Protection in the maximal electroshock model is a classic sign of anticonvulsant action.

Test [2] deals with Mus musculus. The test can be described thus: Median effective dose was evaluated by Maximal electroshock seizure test through intraperitoneal administration. In kind it is functional. The following applies: ip. An outline of the steps: (§2)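 Phase II in mice, ip dosing in 30% PEG 400. Groups of 6-12 mice per dose until at least three points fall in 10-90% protection. […] MES: 50 mA, 0.2 s corneal. scMet: pentylenetetrazol 85 mg/kg sc.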

The species entered for test [3] is Mus musculus. The test can be described thus: Time to peak activity was evaluated by Maximal electroshock seizure test in hours. In kind it is functional.
The species entered for test [4] is Mus musculus. The test can be described thus: Median hypnotic dose was evaluated by loss of righting reflex. The class given is functional.
Test [5] relates to Mus musculus. The test can be described thus: Time to peak effect in mice was evaluated by Neurologic toxicity (rotarod test) in hours by oral administration. The class given is functional. An outline of the steps: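 Oral dosing in mice in 30% PEG 400 (0.01 mL/g). Neurologic deficit was scored by the rotorod ataxia test, and the time of peak effect was given in hours.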
(The rotarod test checks motor coordination on a turning rod.)

In test [6] the test system is Mus musculus. The test can be described thus: Median Effective dose was evaluated by Subcutaneous pentylenetetrazole seizure test in mice by oral administration. In kind it is functional.
Test [7] concerns Mus musculus. The test can be described thus: Median Effective dose was evaluated by Maximal electroshock seizure (MES) test in mice by oral administration up to 2000 mg/kg; f=no protection. The class given is functional, organism-based. Further details: dose 2000 mg/kg.
Test [8] deals with Mus musculus. The test can be described thus: Inhibition of seizures induced in mice by a convulsant dose of bicuculline through ip administration. The class given is functional. The gist of the method:
(§3)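 Phase V differentiation in mice: test drug given ip at time of peak therapeutic effect, then the CD₉₇ of each convulsant (picrotoxin, bicuculline, strychnine) given ip as a 0.5% solution; observation 30 min for bicuculline and strychnine, 45 min for picrotoxin. Drug in 30% PEG 400, 0.01 mL/g. ED₅₀ with 95% confidence intervals from ≥3 points in the 10-90% protection range, groups of 6-12 mice.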

Test [9] deals with Mus musculus. The test can be described thus: Median lethal dose was evaluated by mortality after 24 hr through ip injection administration. The class given is functional. The gist of the method: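 Mice were dosed ip in 30% PEG 400. Mortality was scored 24 h after injection in groups of eight. The 24-h LD₅₀ was derived as for the ED₅₀/TD₅₀, with 95% confidence intervals.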

The subject of test [10] is Mus musculus. The test can be described thus: (§4) Median Effective dose was evaluated by Subcutaneous pentylenetetrazole seizure test in Rats by oral administration. In kind it is functional.
The subject of test [11] is Mus musculus. The test can be described thus: (§5) Time to peak effect in Rats was evaluated by Neurologic toxicity (rotarod test) in hours by oral administration. The class given is functional.
The test system of test [12] is Mus musculus. The test can be described thus: Time to peak effect in mice was evaluated by Subcutaneous pentylenetetrazole seizure test in hours by oral administration. In kind it is functional. The gist of the method: as §1
Test [13] deals with Mus musculus. The test can be described thus: (§6) Time to peak effect in Rats was evaluated by Subcutaneous pentylenetetrazole seizure test in hours by oral administration. The class given is functional. The gist of the method: (§7)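 Oral dosing in Sprague-Dawley rats (30% PEG 400, 0.004 mL/g). Time to peak effect, in hours, was read in the MES test (150 mA, 60 Hz, corneal, 0.2 s; loss of tonic hind-leg extension) and in the scMet test (pentylenetetrazol 70 mg/kg sc; no clonus ≥5 s within 30 min).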

The subject of test [14] is Mus musculus. The test can be described thus: Median effective dose was evaluated by subcutaneous pentylenetetrazole seizure test through intraperitoneal administration. The class given is functional. An outline of the steps: as §2
The species entered for test [15] is Mus musculus. Description: Time to peak toxicity was evaluated by Maximal electroshock seizure test in hours. The class given is functional.
Test [16] concerns Mus musculus. Description: Inhibition of picrotoxin-induced seizures in mice by ip administration at 250-1000 mg/kg (h= maximum 62.5% protection). In kind it is functional, organism-based. The gist of the method: as §3
Test [17] has as its system Mus musculus. The test can be described thus: Median toxic dose was evaluated by […] through intraperitoneal administration. The class given is functional.
Test [18] relates to Mus musculus. The test can be described thus: (§8) Time to peak effect in Rats was evaluated by Maximal electroshock seizure (MES) test in hours by oral administration. The class given is functional. The gist of the method:
as §7

Test [19] has as its system Mus musculus. Description: […] was evaluated by Neurologic toxicity (rotarod test) in mice by oral administration. The class given is functional. An outline of the steps: as §1
In test [20] the test system is Mus musculus. The test can be described thus: Median Effective dose was evaluated by Maximal electroshock seizure (MES) test in Rats by oral administration up to 1200 mg/kg; g= no protection. In kind it is functional, organism-based. Further details: dose 1200 mg/kg.
Test [21] has as its system Rattus norvegicus. Description: Median Effective dose was evaluated by Maximal electroshock seizure (MES) test in Rats by oral administration. The class given is functional.
Test [22] has as its system Rattus norvegicus. Description: […] was evaluated by Neurologic toxicity (rotarod test) in Rats by oral administration. The class given is functional.
Test [23] has as its system Mus musculus. Description: Median Effective dose was evaluated by Maximal electroshock seizure (MES) test in mice by oral administration. In kind it is functional.
For test [24], the system named is Rattus norvegicus. Described as §8. The class given is functional. An outline of the steps: as §1
Test [25] relates to Mus musculus. The test can be described thus: Inhibition of seizures induced in mice by a convulsant dose of strychnine through ip administration. The class given is functional. An outline of the steps:
as §3

Test [26] has as its system Rattus norvegicus. The description is as §4. In kind it is functional.
Test [27] relates to Rattus norvegicus. The description is as §5. In kind it is functional.
In test [28] the test system is Rattus norvegicus. The test is described as §6. In kind it is functional. The gist of the method: as §1
The test system of test [29] is Mus musculus. The test can be described thus: Inhibition of picrotoxin-induced seizures in mice by ip administration. In kind it is functional. The gist of the method:
as §3

In the case of `CCC1(C)CC(=O)NC1=O` (stereo unspecified) [ETHOSUXIMIDE], the TPE in test [1] was 0.5 h; in test [3] it was 0.5; in [5], 1 h; in [11], 2 h; in [12], 0.5 h; in test [13], 2 h. Besides, the TPE in test [15] was found to be 0.5; in test [18], 2 h. The ED50 (usually the dose that gives a 50% effect, or the effect in half of the subjects) is > 1000 mg/kg in test [2]; 193 mg/kg in [6]; “No protection” in test [7]; 459 mg/kg in test [8]; 54 mg/kg in test [10]; 130 mg/kg in [14]. Besides, the figures for the ED50 result in test [16] and in test [20] were “Max protection” and “No protection”, respectively. In test [4], this compound displayed an HD50 of 850 mg/kg. The LD50 – broadly, the dose at which mortality reaches 50% – in test [9] is 1810 mg/kg. Besides, the TD50 (usually the 50% point of the dose-response relation for the toxic effect studied) was found to be 441 mg/kg in test [17] and 879 mg/kg in test [19].
Consider `CCC1(c2ccccc2)C(=O)NC(=O)NC1=O` [PHENOBARBITAL], for which the TPE was 2 h in [1]; 1 in test [3]; 2 h in [5]; 5 h in test [24]; 0.5 h in [27]; 2 h in test [12]. Besides, the TPE turned out to be 5 h in test [28] and 0.5 in [15]. Besides, the ED50 was determined as 22 mg/kg in test [2]; 9.1 mg/kg in test [21]; 13 mg/kg in [6]; 20 mg/kg in test [23]; 28 mg/kg in [25]; 38 mg/kg in test [8]. The ED50 amounted to 12 mg/kg in [26], 13 mg/kg in test [14] and 95 mg/kg in test [29]. In test [4], the HD50 is 135 mg/kg. In addition, the figures for the TD50 in test [22] and in [17] were 61 mg/kg and 69 mg/kg, respectively. For the same compound, the LD50 in test [9] worked out at 265 mg/kg.

Values taken from ChEMBL document CHEMBL1129543, “Synthesis and evaluation of N-(phenylacetyl)trifluoromethanesulfonamides as anticonvulsant agents” (J Med Chem, 1996).
